Variants at the floor of the assay were thinned out. Where only a bound is given, the exact number is not on record here.

First the molecules themselves.
B1: tRNA (parent)
chain: GUUCCGUUGGCGUAAUGGUAACGCGUCUCCCUCCUAAGGAGAAGACUGCGGGUUCGAGUCCCGUACGGAACG

The variants in the data set derive from B1. The data set is described as follows: yeast fitness relative to wild type (ratio to wild type); higher = fitter; tRNA-Arg(CCU), competitive growth, 37 C, YPD. The procedure, abridged: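 The tRNA-Arg(CCU) gene variants were made by chemical synthesis with a 3% per-site mutation rate at 69 sites and inserted at the native genomic locus of Saccharomyces cerevisiae. After pooling, the strains were competed in YPD at 37°C for 24 hours in six parallel replicates. Gene amplicons from the start population and each end population were read by 100-nucleotide paired-end sequencing, and Darwinian fitness relative to wild type was taken from genotype frequency changes. Genotypes needed ≥ 100 starting reads, and estimates < 0.5 were set to 0.5.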
For the variant GUUCCGUUGGCGUAAUGGAAACGCGUCUCCCUCCUAAGGAGAAGAUUGCGGGUUCGCGUCCCGUACGGACCG, the yeast fitness was at most 0.5.

With GUUCCGUUGGCGUAAUGGCAGUGCGUCUCCCUCCUAAGGAGAAGACUGCGGGUUCGAGUCCCGUACGGAACG, the yeast fitness was 0.552.

Take GUUCCGUUGGCGUAAUGGAAACGCGCCUCACUCCUAAGGAGAAGACUGCGGGUUCGAGUCCCGUACUGAACG: the yeast fitness was at most 0.5.

GUUCCGUUGGCGUAAUGGCGACGCGUCUCCCUCCUAAGGAGAAGACUGCGGGUUCGAAUCCCGUACGGAACG: the yeast fitness turned out to be 0.709.

For GUUCCGUUGGCGUAAUGGAAACGCAUCUCCCUCCUAUGGAGGAGACUGCGGGUUUGAGUCCCGUACGGAACG, the yeast fitness was at most 0.5.

In the case of GUUCCGUUGGCGUAAUGGAAACGCGUCUCCCUCCUAAGGAGAAGACUGCGGGUUCGAGUCCUGUACGGAACG, the yeast fitness is 0.931.

For the variant GUUCCGUUGGCGUAAUGGCAACGCGUCUCCCUCCUACGGAGAAGACUGCGGGUUCGAGUCCAGCACGGAACG, the yeast fitness was at most 0.5.

On to GUUCCGUUGGCGUAAUGGCGACGCGUCUCCCUCCUAAGGAGAAGACUGCGGGUUCGAGUCCCGUACAGUACG, for which the yeast fitness is at most 0.5.

With GUUCCGUUGGCGUAAUGGAAACGCGUCUCCCUCCUAAGGAGAAGACUACGGGUUCGAGUCCCGUACGGAACG, the yeast fitness turned out to be 1.05.

In the case of GUUCCGUUGGCGUAAUGGAAACGCGUCUCCCUCCUAAGGAGAAGACUGGGGGUUCGAGCGCGGUACGGAACG, the yeast fitness is at most 0.5.

Turning to GUUCCGUUGGCGUAAUGGAAACGCGUCUCCCUCCUAAGGAGAAGACUGCGGGUUCGAGGCCCGUACGGAACG, the yeast fitness was 0.793.

Take GUUCCGUUGGCGUAAUGGAAACGCGUCUCCCUCCUAAGGAGAAGACUGCGGGUUCGAGACCCGUACGGAACG: the yeast fitness is 0.845.

On to GUUCCGUUGGCGUAAUGGAAACGCCUCUCCCUACUAGGGAGAAGACUGCGGGUUCGAGUCCCGUACGAAACG, for which the yeast fitness was at most 0.5.

Take GUUCCGUUGGCGUAAUGGAAACGCGUCACCCUCCUAAGGAGAAGACUGCGGGGUCGAGUCCCGUACGGAACG: the yeast fitness was at most 0.5.

On to GUUCCGUUGGCGUAAUGGAAACCCGUCUCACUCCUGAGGAGAAGACUGCGGGUUCGAGUUCCGUACGGAACG, for which the yeast fitness is at most 0.5.

Regarding GUUCCGUUGGCGUAAUGGAAACGCGUCUCCCUCCUAACGAGAAGACUGCGGGUUCGAGUACCGUACGGAACG, the yeast fitness was at most 0.5.

With GUUCCGUUGGCGUAAUGGCAACGCGUCUCCCUCCUACGGAGAAGCAUGCGGGUUCGAGUCCCGUACGGAACG, the yeast fitness was 0.897.

On to GUUCCGUUGGCGUAAUGGAAACGCGUCUCCCUCCUAAGGAAGAGACUGCGGGUUCGAUUCCCCUACGGAACG, for which the yeast fitness is at most 0.5.

Turning to GUUCCGUUGGCGUAAUGGAAACGCGUCUCCCUCCAUAGGAGAAGACUGCGGGUUGCAGUCCCGUACGGAACG, the yeast fitness is at most 0.5.

Turning to GUUCCGUUGGCGUAAUGGAAACGCGUCUCCCUCCAAGGGAGAUGCCUGCGGGUUCGAGUCCCGUACGGAACG, the yeast fitness is at most 0.5.

As for GUUCCGUUGGCGUAAUGGAAACGCGUCUCCCUCCUAAGGAGAAAACUGCGGGUUCGAGUCCCGUACGGCACG, the yeast fitness came out at 0.685.

Regarding GUUCCGUUGGCGUAAUGGCCACGCGUCUCCGUCCUAAGGAGAAGACUGCGGGUUCGAGUCCCGUCCGGAACG, the yeast fitness is at most 0.5.

For the variant GUUCCGUUGGCGUAAUGGCAACGCGUCUCCCUCCUAAGGAGUAGACUGCGGGUUCGAGUCCCGUACGGAACG, the yeast fitness was 1.12.

Regarding GUUCCGUUGGCGUAAUGGCAGCGCGGCUCCCUCCUAAGGAGAAGACUGCGGGUUCGAGUCCCGUACGGAACG, the yeast fitness came out at 1.01.

For the variant GUUCCGUUGGCGUAAUGGCAACGCGUCUCCCUCCUAAGGAGAGCCCUGCGGGUUCGAGUCCCGUAUGGAACG, the yeast fitness was 0.589.

As to GUUCCGUUGGCGUAAUGGCCACGCGUCUCCCUUCAAAGGAGAAGACUGCGGGUUCGAAUCCCGUACGGAACG, the yeast fitness is at most 0.5.

In the case of GUUCCGUUGGCGUAAUGGAAACGCGUCUCCCACCUGAGGAGAAGACUGCGGGUUCGAGUCCCGUACGGAACG, the yeast fitness is at most 0.5.

Regarding GUUCCGUUGGCGUAAUGGCCACGCGUCUCCCUCCUAAGGAGAGGAAUGCGGGUUUGUGUCUCGUACGGAACG, the yeast fitness stood at 0.592.

As for GUUCCGUUGGCGUAAUGGCCACGCGUCUCCCUCCUAAGGAGAAGACUGCGGGUUCGAGUCCCGUUCGGAACG, the yeast fitness came to 0.55.

As to GUUCCGUUGGCGUAAUGGCAUAGCGUCUCCCUCCUAAGGAGAAGACUGUGGGUUCGAGUCCCGUACGGAACG, the yeast fitness was determined as 0.536.

GUUCCGUUGGCGUAAUGGCAACGCGUCUCCCUCCUUAGGAGAAGACUGCGGGUUCGAGUCCCGUACGGAUCG: the yeast fitness was at most 0.5.

For the variant GUUCCGUUGGCGUAAUGGAAACGCGUCUCCCUCCUAAGGAGAAGACUGCGGGAUCGAGUCCCGUACGGAACG, the yeast fitness was determined as 0.553.

GUUCCGUUGGCGUAAUGGAAACGCGUCUCCCUCCUAAGGAGAAGACUGCGGGUUCGAGUCCCGUAUGGAACG: the yeast fitness stood at 0.996.

On to GUUCCGUUGGCGUAAUGGAAACGCGUCUCCCUCCUAAGGAGAAGACUGCGGGUUCGAGUCCCGUAGGGAACG, for which the yeast fitness turned out to be 0.686.

As to GUUCCGUUGGCGUAAUGGAAACGCGUCUCCCUCCUAAGGAGAAGACUGCGGGUUCGAGUCCCGUAAGGAACG, the yeast fitness turned out to be 0.607.

In the case of GUUCCGUUGGCGUAAUGGAAACGCGUCUCCCUCCUAAGGAGAAGACUGCGGGUUCGAGUGCCGUACGGACCG, the yeast fitness came out at 0.502.

With GUUCCGUUGGCGUAAUGGCUACGCGUGUCCCUCCUAAGGAGAAGACUGCGGCUUCGAGUCCCGUACGGAACG, the yeast fitness is at most 0.5.
